Assay results as given in article PMC4280364 (ChemMedChem, 2014).

Assays:
wild-type p97 = wild-type p97 (Homo sapiens, UniProt P55072); experiment: ATPase assay, wild type p97; type: biochemical
Method in brief: (§1)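 Human p97 (WT or the Walker B mutant named), 25 nM monomer, in 50 mM Tris pH 7.4, 20 mM MgCl2, 1 mM EDTA, 0.5 mM TCEP, 0.01% Triton X-100 and 200 μM ATP. An initial 4-dose titration (30, 10, 3.3, 1.1 μM) was run in triplicate, then an 8-dose titration (30 down to 0.04 μM, plus 0). ATPase activity was read with Biomol Green reagent.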

D2-active mutant (E305Q) = D2-active mutant (E305Q) (Homo sapiens, UniProt P55072, E305Q); experiment: ATPase assay, D2-active Walker B mutant; type: biochemical
Chain of D2-active mutant (E305Q) (P55072 whole entry E305Q): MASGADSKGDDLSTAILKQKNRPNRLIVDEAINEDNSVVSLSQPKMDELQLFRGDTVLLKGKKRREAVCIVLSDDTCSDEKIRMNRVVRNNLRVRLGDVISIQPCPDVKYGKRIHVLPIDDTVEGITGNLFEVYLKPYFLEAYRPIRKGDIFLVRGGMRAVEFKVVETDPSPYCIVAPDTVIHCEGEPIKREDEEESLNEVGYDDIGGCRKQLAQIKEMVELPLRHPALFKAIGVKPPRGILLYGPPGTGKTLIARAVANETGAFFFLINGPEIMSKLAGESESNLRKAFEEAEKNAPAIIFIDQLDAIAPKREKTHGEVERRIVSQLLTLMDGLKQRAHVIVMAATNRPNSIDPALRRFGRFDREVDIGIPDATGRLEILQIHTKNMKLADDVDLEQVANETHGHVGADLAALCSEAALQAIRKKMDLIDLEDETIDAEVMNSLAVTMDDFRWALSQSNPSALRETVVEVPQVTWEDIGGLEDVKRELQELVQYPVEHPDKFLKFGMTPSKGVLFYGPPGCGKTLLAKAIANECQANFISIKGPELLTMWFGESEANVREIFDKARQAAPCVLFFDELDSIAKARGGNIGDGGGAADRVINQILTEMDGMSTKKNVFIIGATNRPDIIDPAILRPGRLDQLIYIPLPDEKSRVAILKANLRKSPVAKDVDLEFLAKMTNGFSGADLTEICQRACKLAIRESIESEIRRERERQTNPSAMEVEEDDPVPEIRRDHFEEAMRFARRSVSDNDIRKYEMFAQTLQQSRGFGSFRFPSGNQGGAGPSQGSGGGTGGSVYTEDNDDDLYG
Method in brief: as §1

D1-active mutant (E578Q) [1] = biological target: T1, D1-active mutant (E578Q) (Homo sapiens, UniProt P55072, E578Q); experiment: ATPase assay, D1-active Walker B mutant; type: biochemical
T1 sequence (P55072 whole entry E578Q): as the sequence (P55072 whole entry E305Q) above, with Q305E, E578Q counted along it
Method in brief: as §1

D1-active mutant (E578Q) [2] = biological target: T1, D1-active mutant (E578Q); conditions: previous studies of the authors; cited from earlier work
p97-p47 complex [3] = biological target: T2, p97-p47 complex (Homo sapiens, UniProt P55072); experiment: ATPase assay, p97-p47 complex; type: biochemical
T2 sequence (P55072 whole entry): as the sequence (P55072 whole entry E305Q) above, with Q305E counted along it
T2 sequence (Q9UNZ2 whole entry partner): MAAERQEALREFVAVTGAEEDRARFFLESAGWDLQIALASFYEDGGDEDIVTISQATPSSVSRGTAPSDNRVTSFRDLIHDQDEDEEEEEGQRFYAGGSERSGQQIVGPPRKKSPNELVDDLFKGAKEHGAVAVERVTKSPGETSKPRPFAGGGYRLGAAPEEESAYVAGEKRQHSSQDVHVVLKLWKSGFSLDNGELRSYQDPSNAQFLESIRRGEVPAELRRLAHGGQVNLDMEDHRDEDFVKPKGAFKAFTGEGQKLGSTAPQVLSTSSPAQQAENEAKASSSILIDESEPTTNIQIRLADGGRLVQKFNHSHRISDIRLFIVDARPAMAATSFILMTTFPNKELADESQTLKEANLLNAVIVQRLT
Method in brief: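 The p97-p47 complex was formed by adding p47 to 400 nM final with human p97 at 25 nM monomer. Buffer was 50 mM Tris pH 7.4, 20 mM MgCl2, 1 mM EDTA, 0.5 mM TCEP, 0.01% Triton X-100 and 200 μM ATP. Titrations were 4-dose in triplicate (30–1.1 μM), then 8-dose (30–0.04 μM, plus 0). Activity was detected with Biomol Green reagent.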

p97-p47 complex [4] = biological target: T2, p97-p47 complex; conditions: cited from earlier work; for inhibition of the p97-p47 complex compared to p97 alone, in words: Figure 1 legend, earlier work of the authors; for fold decrease in potency caused by p47 (p97-p47 complex versus p97): previously found by the authors

Chain of wild-type p97 (P55072 whole entry): as the sequence (P55072 whole entry E305Q) above, with Q305E counted along it

Row | IC50 (wild-type p97) [µM] | IC50 (D2-active mutant (E305Q)) [µM] | fold increase of IC50 against the D2-active mutant (E305Q) compared to WT p97 (D2-active mutant (E305Q); 200 μM ATP) [fold] | selectivity toward the D2 domain (D2-active mutant (E305Q); D2 versus D1) [fold] | IC50 (D1-active mutant (E578Q) [1]) [µM] | fold increase of IC50 against the D1-active mutant (E578Q) compared to WT p97 (D1-active mutant (E578Q) [1]; 200 μM ATP) [fold] | IC50 (p97-p47 complex [3]) [µM] | Compound | domain selectivity D1 versus D2, in words (D1-active mutant (E578Q) [2]) | inhibition of the p97-p47 complex compared to p97 alone, in words (p97-p47 complex [4]) | fold decrease in potency caused by p47 (p97-p47 complex versus p97) (p97-p47 complex [4]) | domain selectivity D1 versus D2 (E578Q versus E305Q mutants), in words (D1-active mutant (E578Q) [1]; 8-dose titration, Figure 3 / Table S1)
1 | 5.4 | 7.6 | 1.4 | 3 | 13.1 | 2.4 | 12.3 | c1ccc(CNc2nc(NCc3ccccc3)c3ccccc3n2)cc1 [DBeQ, N2,N4-dibenzylquinazoline-2,4-diamine] | inhibit both the D1 and D2 ATPase domains |  |  | 
2 |  |  |  |  |  |  |  | COc1cccc2c(NCc3ccccc3)nc(-n3c(N)nc4ccccc43)nc12 [ML240] | selectively inhibit D2 | less inhibition of the p97-p47 complex | ~ 50 fold | 
3 |  |  |  |  |  |  |  | c1ccc(CNc2nc(N3CCOc4ccccc43)nc3c2CCCC3)cc1 [ML241] | selectively inhibit D2 | less inhibition of the p97-p47 complex | ~ 50 fold | 
4 |  |  |  |  |  |  |  | Cc1cc(OCc2nnc(SC3CCCC3)n2-c2cccnc2)ccc1-c1ccc(S(C)(=O)=O)cc1 [NMS-873] | inhibit both the D1 and D2 ATPase domains |  |  | inhibited the ATPase activity of both the D1 and D2 domains
